Laboratory results as given in publication PMC10764114 (ACS Omega, 2023).

Experiments:
[1] = MTT assay, cytotoxicity against normal HEK293 cells; format: cell-based, human; settings: human, HEK293 cells
Outline: (§1)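 Cells grown in DMEM (4.5 g/L glucose, 10% FBS, 1% penicillin/streptomycin) at 37 °C, 5% CO₂. Seeded at 1 × 10³ cells/well and left 24 h to adhere. Test compound added at 10, 40, 80, 100 or 150 μM for 48 h (text also states MTT added 24 h post-dosing). MTT in PBS added for 3 h, formazan dissolved in DMSO for 30 min, OD read at 550 nm, % viability calculated from absorbance.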

[2] = tested on: U87-malignant glioma (ATCC-HTB-14); test: MTT assay, cytotoxicity against U87-malignant glioma cells; format: cell-based, human; settings: Homo sapiens, Glioma cell; for viability at 10 µM / viability at 40 µM / viability at 80 µM / viability at 100 µM / viability at 150 µM: read-out: % cell viability U87; for IC50: read-out: IC50 (μM ± SEM U87)
Outline: as §1

COc1ccc(C=NNC(=O)COc2ccc(C=NNC(=O)C(C)c3ccc(CC(C)C)cc3)cc2)c(O)c1 (stereo not shown) [5m, N′-(4-(2-(2-(2-Hydroxy-4-methoxybenzylidene)hydrazinyl)-2-oxoethoxy)benzylidene)-2-(4-isobutylphenyl)propanehydrazide]
viability at 48 h, 10 μM [1]: 26.2%
viability at 48 h, 40 μM [1]: 26.1%
viability at 48 h, 80 μM [1]: 24.2%
viability at 48 h, 100 μM [1]: 21.9%
viability at 48 h, 150 μM [1]: 18.6%
viability at 10 µM [2]: 142%
viability at 40 µM [2]: 138%
viability at 80 µM [2]: 34.5%
viability at 100 µM [2]: 134%
viability at 150 µM [2]: 128%
IC50 [2]: 150.5 ± 0.2 µM

COc1ccc(C=NNC(=O)COc2ccc(C=NNC(=O)C(C)c3ccc(CC(C)C)cc3)cc2)cc1O (stereo not shown) [5n, N′-(4-(2-(2-(3-Hydroxy-4-methoxybenzylidene)hydrazinyl)-2-oxoethoxy)benzylidene)-2-(4-isobutylphenyl)propanehydrazide]
viability at 48 h, 10 μM [1]: 38.1%
viability at 48 h, 40 μM [1]: 28%
viability at 48 h, 80 μM [1]: 24.8%
viability at 48 h, 100 μM [1]: 16.9%
viability at 48 h, 150 μM [1]: 12.6%
viability at 10 µM [2]: 165%
viability at 40 µM [2]: 85.3%
viability at 80 µM [2]: 61.1%
viability at 100 µM [2]: 42.7%
viability at 150 µM [2]: 33.2%
IC50 [2]: 40.18 ± 0.07 µM

CCN(CC)c1ccc(C=NNC(=O)COc2ccc(C=NNC(=O)C(C)c3ccc(CC(C)C)cc3)cc2)cc1 (stereo not shown) [5o, N′-(4-(2-(2-(4-(Diethylamino)benzylidene)hydrazinyl)-2-oxoethoxy)benzylidene)-2-(4-isobutylphenyl)propanehydrazide]
viability at 48 h, 10 μM [1]: 49%
viability at 48 h, 40 μM [1]: 42.9%
viability at 48 h, 80 μM [1]: 37.7%
viability at 48 h, 100 μM [1]: 35.8%
viability at 48 h, 150 μM [1]: 35.2%
viability at 10 µM [2]: 146%
viability at 40 µM [2]: 122%
viability at 80 µM [2]: 121%
viability at 100 µM [2]: 119%
viability at 150 µM [2]: 107%
IC50 [2]: 119.7 ± 0.25 µM

COc1cccc(C=NNC(=O)COc2ccc(C=NNC(=O)C(C)c3ccc(CC(C)C)cc3)cc2)c1 (stereo not shown) [5p, 2-(4-Isobutylphenyl)-N′-(4-(2-(2-(3-methoxybenzylidene)hydrazinyl)-2-oxoethoxy)benzylidene)propanehydrazide]
viability at 48 h, 10 μM [1]: 49.9%
viability at 48 h, 40 μM [1]: 49.4%
viability at 48 h, 80 μM [1]: 49.2%
viability at 48 h, 100 μM [1]: 48.1%
viability at 48 h, 150 μM [1]: 39.3%
viability at 10 µM [2]: 151%
viability at 40 µM [2]: 122%
viability at 80 µM [2]: 93.7%
viability at 100 µM [2]: 93.7%
viability at 150 µM [2]: 93.5%
IC50 [2]: 90.68 ± 0.13 µM

CC(C)Cc1ccc(C(C)C(=O)NN=Cc2ccc(OCC(=O)NN=Cc3ccc(F)cc3)cc2)cc1 (stereo not shown) [5q, N′-(4-(2-(2-(4-Fluorobenzylidene)hydrazinyl)-2-oxoethoxy)benzylidene)-2-(4-isobutylphenyl)propanehydrazide]
viability at 48 h, 10 μM [1]: 27.5%
viability at 48 h, 40 μM [1]: 25.4%
viability at 48 h, 80 μM [1]: 19.9%
viability at 48 h, 100 μM [1]: 19.7%
viability at 48 h, 150 μM [1]: 17.8%
viability at 10 µM [2]: 183%
viability at 40 µM [2]: 84%
viability at 80 µM [2]: 81.7%
viability at 100 µM [2]: 48.5%
viability at 150 µM [2]: 40.5%
IC50 [2]: 46 ± 0.08 µM

CC(C)Cc1ccc(C(C)C(=O)NN=Cc2ccc(OCC(=O)NN=Cc3ccccc3O)cc2)cc1 (stereo not shown) [5r, N′-(4-(2-(2-(2-Hydroxybenzylidene)hydrazinyl)-2-oxoethoxy)benzylidene)-2-(4-isobutylphenyl)propanehydrazide]
viability at 48 h, 10 μM [1]: 39%
viability at 48 h, 40 μM [1]: 33.6%
viability at 48 h, 80 μM [1]: 32%
viability at 48 h, 100 μM [1]: 26.1%
viability at 48 h, 150 μM [1]: 25.1%
viability at 10 µM [2]: 109%
viability at 40 µM [2]: 81.4%
viability at 80 µM [2]: 72.8%
viability at 100 µM [2]: 45.5%
viability at 150 µM [2]: 40.6%
IC50 [2]: 43.66 ± 0.04 µM

CC(C)Cc1ccc(C(C)C(=O)NN=Cc2ccc(OCC(=O)NN=Cc3cccc4ccccc34)cc2)cc1 (stereo not shown) [5t, 2-(4-Isobutylphenyl)-N′-(4-(2-(2-(naphthalen-1-ylmethylene)hydrazinyl)-2-oxoethoxy)benzylidene)propanehydrazide]
viability at 48 h, 10 μM [1]: 68.7%
viability at 48 h, 40 μM [1]: 58.9%
viability at 48 h, 80 μM [1]: 51%
viability at 48 h, 100 μM [1]: 47.3%
viability at 48 h, 150 μM [1]: 43%
viability at 10 µM [2]: 179%
viability at 40 µM [2]: 169%
viability at 80 µM [2]: 155%
viability at 100 µM [2]: 146%
viability at 150 µM [2]: 140%
IC50 [2]: 86.74 ± 0.26 µM

CC(C)Cc1ccc(C(C)C(=O)NN=Cc2ccc(OCC(=O)NN)cc2)cc1 (stereo not shown) [compound 4, N′-(4-(2-Hydrazinyl-2-oxoethoxy)benzylidene)-2-(4-isobutylphenyl)propanehydrazide]
viability at 48 h, 10 μM [1]: 29.1%
viability at 48 h, 40 μM [1]: 28.6%
viability at 48 h, 80 μM [1]: 28.2%
viability at 48 h, 100 μM [1]: 26.3%
viability at 48 h, 150 μM [1]: 9.96%
viability at 10 µM [2]: 72.5%
viability at 40 µM [2]: 47.9%
viability at 80 µM [2]: 41.6%
viability at 100 µM [2]: 41.3%
viability at 150 µM [2]: 33.7%
IC50 [2]: 59.9 ± 0.08 µM
